Measurements as given in ChEMBL document CHEMBL1157913, “Development of a new generation of 4-aminoquinoline antimalarial compounds using predictive pharmacokinetic and toxicology models” (J Med Chem, 2010).

Columns and labels:
[1] = Permeability by PAMPA assay at pH 6.2; format: ADME
[2] = Permeability by PAMPA assay at pH 5.0; format: ADME
[3] = Tmax in CD1 mouse at 50 mg/kg, po; format: ADME, organism-based; parameters: dose 50 mg/kg, route oral; details: in vivo
Method in brief: (§1)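 Male CD-1 mice given one 50 mg/kg oral gavage dose (n = 3), vehicle 0.9% saline or 5% DMSO/95% PEG300 depending on compound. Retro-orbital blood into EDTA under isoflurane at 15, 30, 60 min and 2, 4, 8, 10, 24, 48 h (3 mice per time point). Plasma analysed by LC-MS/MS; AUC0-t, Cmax, Tmax, t1/2 derived by noncompartmental software.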

[4] = Toxicity in po dosed CD1 mouse administered qd for 7 days; format: organism-based; details: in vivo
Method in brief: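 Male and female CD-1 mice (6–8 weeks, n = 5/sex/dose group) received oral gavage once daily for 7 days at 50, 100, 200 or 100, 200, 400 mg/kg/day, depending on the article. The article was suspended daily in 5% DMSO:95% PEG 300, and vehicle-treated animals served as controls. Body weights were taken predose, on day 4 and on day 8. Day-8 retro-orbital blood went to hematology and serum chemistry, followed by necropsy with histopathology and organ weights. MTD was estimated.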

[5] = Cmax in CD1 mouse at 50 mg/kg, po; format: ADME, organism-based; parameters: dose 50 mg/kg, route oral; details: in vivo; method in brief: as §1
[6] = AUClast in CD1 mouse at 50 mg/kg, po; format: ADME, organism-based; parameters: time 0 - last, dose 50 mg/kg, route oral; details: plasma; method in brief: as §1
[7] = Permeability by PAMPA assay at pH 7.4; format: ADME
Method in brief: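 Double-sink PAMPA, GIT-0 lipid-coated filter. Donor 50 μM final (from DMSO stock) at pH 5.0, 6.2 or 7.4; acceptor pH 7.4. Stirred 30 min (40 μm aqueous boundary layer), constant humidity. Both compartments read by UV absorbance 250–500 nm; Pe (cm/s) calculated, four wells per pH, mean ± SD.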

Structure (SMILES)	permeability [1]	permeability [2]	Tmax [3]	MTD at 168 h [4]	Cmax [5]	AUC(0-t) [6]	permeability [7]
Clc1ccc2c(NCCCNCc3cccc4c3OCO4)ccnc2c1	979 ×10⁻⁶ cm/s	19 ×10⁻⁶ cm/s	120 min	100 mg/kg	240 nM	2.03 µM·h	2400 ×10⁻⁶ cm/s
COc1cccc(CNCCCNc2ccnc3cc(Cl)ccc23)c1O	–	–	240 min	400 mg/kg	65.9 nM	0.62 µM·h	1363 ×10⁻⁶ cm/s
CCN(CC)CCCC(C)Nc1ccnc2cc(C(F)(F)F)ccc12 (stereo not drawn)	235 ×10⁻⁶ cm/s	2 ×10⁻⁶ cm/s	–	–	–	–	2704 ×10⁻⁶ cm/s
CCN(CC)CCCC(C)Nc1ccnc2cc(Cl)ccc12 (stereo not drawn) [CHLOROQUINE]	51 ×10⁻⁶ cm/s	–	30 min	–	444 nM	2.64 µM·h	775 ×10⁻⁶ cm/s
CCCN(CCCNc1ccnc2cc(Cl)ccc12)CC1CC1	2 ×10⁻⁶ cm/s	–	30 min	–	437 nM	6.79 µM·h	1109 ×10⁻⁶ cm/s
CCN(CC)CCCC(C)Nc1ccnc2cc(Oc3ccccc3)ccc12 (stereo not drawn)	–	–	30 min	–	261 nM	0.726 µM·h	–
